Values after ≈ are worked out from the molar mass of the structure shown. Active and inactive are the calls of the source. No cut-off for these calls is given here.
Columns and labels:
Mus musculus = assay: Antiinflammatory activity in mouse assessed as inhibition of carrageenan-induced increase in paw volume at 200 mg/kg administered 1 hr prior to carrageenan challenge measured after 3 hrs relative to control; assay type: functional
How it was run: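 Mice were fasted 2 h and placed in groups of five. Controls received saline i.p. Phenylbutazone was given at 100 mg/kg i.p., curcumin at 200 mg/kg i.p., and derivatives at 200 mg/kg. After 1 h, 0.1 mL of 1% carrageenan in saline was injected subplantar into the right hind paw. Paw volume was followed by plethysmometer for 3 h, and % inhibition was calculated as (Vc − Vt)/Vc × 100.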

HCT-116 = assay: Cytotoxicity against human HCT116 cells after 24 hrs by MTT assay; assay type: functional, cell-based
How it was run: (§1)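 The MTT assay seeded 5 × 10⁴ cells per well and grew them 24 h in RPMI 1640 with compound at 2.5–200 µM. Medium without cells was the blank and adriamycin the positive control. MTT was added for 4 h at 37 °C, formazan was solubilised, and absorbance was read at 570 nm. IC50 is the concentration that cuts viability 50% against untreated cells.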

QG-56 = assay: Cytotoxicity against human QG56 cells after 24 hrs by MTT assay; assay type: functional, cell-based; how it was run: as §1
HeLa = assay: Cytotoxicity against human HeLa cells after 24 hrs by MTT assay; assay type: functional, cell-based; how it was run: as §1
HepG2 = assay: Cytotoxicity against human HepG2 cells after 24 hrs by MTT assay; assay type: functional, cell-based; how it was run: as §1
Trichoderma viride [1] = assay: Antifungal activity against Trichoderma viride MTCC 1107 after 48 hrs; assay type: functional; conditions: MTCC 1107, 48 h
Trichoderma viride [2] = assay: Antifungal activity against Trichoderma viride MTCC 1107 assessed as zone of inhibition at 20 uM after 48 hrs by disc diffusion method; assay type: functional; conditions: MTCC 1107, 48 h, read-out: IZ
How it was run: (§2)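 Spores from 4-day potato dextrose agar cultures, suspended in sterile water at 1.5 × 10⁵ CFU/mL. 0.2 mL was spread on potato dextrose agar. 5 mm filter-paper discs soaked with test compound were laid on the lawn. Incubation was 48 h at 28 °C, then the inhibition zone was measured in mm. Fluconazole was the positive control and acetone the negative control.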

Trichoderma viride [3] = assay: Antifungal activity against Trichoderma viride MTCC 1107 assessed as zone of inhibition at 40 uM after 48 hrs by disc diffusion method; assay type: functional; conditions: MTCC 1107, 48 h, read-out: IZ; how it was run: as §2
Trichoderma viride [4] = assay: Antifungal activity against Trichoderma viride MTCC 1107 assessed as zone of inhibition at 80 uM after 48 hrs by disc diffusion method; assay type: functional; conditions: MTCC 1107, 48 h, read-out: IZ; how it was run: as §2
Curvularia lunata [5] = assay: Antifungal activity against Curvularia lunata MTCC 581 after 48 hrs; assay type: functional; conditions: MTCC 581, 48 h
Curvularia lunata [6] = assay: Antifungal activity against Curvularia lunata MTCC 581 assessed as zone of inhibition at 20 uM after 48 hrs by disc diffusion method; assay type: functional; conditions: MTCC 581, 48 h, read-out: IZ; how it was run: as §2
Curvularia lunata [7] = assay: Antifungal activity against Curvularia lunata MTCC 581 assessed as zone of inhibition at 40 uM after 48 hrs by disc diffusion method; assay type: functional; conditions: MTCC 581, 48 h, read-out: IZ; how it was run: as §2
Aspergillus flavus [8] = assay: Antifungal activity against Aspergillus flavus MTCC 1021 after 48 hrs; assay type: functional; conditions: MTCC 1021, 48 h
Curvularia lunata [9] = assay: Antifungal activity against Curvularia lunata MTCC 581 assessed as zone of inhibition at 80 uM after 48 hrs by disc diffusion method; assay type: functional; conditions: MTCC 581, 48 h, read-out: IZ; how it was run: as §2
Aspergillus flavus [10] = assay: Antifungal activity against Aspergillus flavus MTCC 1021 assessed as zone of inhibition at 20 uM after 48 hrs by disc diffusion method; assay type: functional; conditions: MTCC 1021, 48 h, read-out: IZ; how it was run: as §2
Aspergillus flavus [11] = assay: Antifungal activity against Aspergillus flavus MTCC 1021 assessed as zone of inhibition at 40 uM after 48 hrs by disc diffusion method; assay type: functional; conditions: MTCC 1021, 48 h, read-out: IZ; how it was run: as §2
Aspergillus flavus [12] = assay: Antifungal activity against Aspergillus flavus MTCC 1021 assessed as zone of inhibition at 80 uM after 48 hrs by disc diffusion method; assay type: functional; conditions: MTCC 1021, 48 h, read-out: IZ; how it was run: as §2
Aspergillus niger [13] = assay: Antifungal activity against Aspergillus niger MTCC 1108 after 48 hrs; assay type: functional; conditions: MTCC 1108, 48 h
Aspergillus niger [14] = assay: Antifungal activity against Aspergillus niger MTCC 1108 assessed as zone of inhibition at 20 uM after 48 hrs by disc diffusion method; assay type: functional; conditions: MTCC 1108, 48 h, read-out: IZ; how it was run: as §2
Aspergillus niger [15] = assay: Antifungal activity against Aspergillus niger MTCC 1108 assessed as zone of inhibition at 40 uM after 48 hrs by disc diffusion method; assay type: functional; conditions: MTCC 1108, 48 h, read-out: IZ; how it was run: as §2
Aspergillus niger [16] = assay: Antifungal activity against Aspergillus niger MTCC 1108 assessed as zone of inhibition at 80 uM after 48 hrs by disc diffusion method; assay type: functional; conditions: MTCC 1108, 48 h, read-out: IZ; how it was run: as §2
Escherichia coli [17] = assay: Antimicrobial activity against Escherichia coli ATCC 35218 after 24 hrs by broth micro serial dilution method; assay type: functional; conditions: ATCC 35218, 24 h
How it was run: (§3)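 This was broth microdilution in autoclaved Mueller-Hinton broth. 150 µL of compound per well was serially diluted […], and 50 µL of test organism was added. Plates were incubated 24 h at 37 °C and optical density was read.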

Escherichia coli [18] = assay: Antimicrobial activity against Escherichia coli ATCC 35218 assessed as diameter of inhibition zone at 80 uM after 24 hrs by Kirby -Baur disc diffusion method; assay type: functional
How it was run: (§4)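 Kirby-Bauer disc diffusion was used. Acetone stocks (160 µM) were serially doubled down to 80, 40 and 20 µM. 4 µL of each went onto 5 mm sterile paper discs, which were dried 30 min at 50 °C. Inoculum was 1.5 × 10⁸ CFU/mL diluted to 3 × 10² CFU/mL, and 50 µL was spread on Mueller-Hinton agar. After 24 h at 37 °C the inhibition-zone diameter was measured. Ciprofloxacin served as positive control.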

Pseudomonas aeruginosa [19] = assay: Antimicrobial activity against Pseudomonas aeruginosa ATCC 15499 after 24 hrs by broth micro serial dilution method; assay type: functional; conditions: ATCC 15499, 24 h; how it was run: as §3
Pseudomonas aeruginosa [20] = assay: Antimicrobial activity against Pseudomonas aeruginosa ATCC 15499 assessed as diameter of inhibition zone at 80 uM after 24 hrs by Kirby -Baur disc diffusion method; assay type: functional; how it was run: as §4
Salmonella typhi [21] = assay: Antimicrobial activity against Salmonella typhi ATCC 23564 after 24 hrs by broth micro serial dilution method; assay type: functional; conditions: Salmonella enterica subsp. enterica serovar Typhi
Salmonella typhi [22] = assay: Antimicrobial activity against Salmonella typhi ATCC 23564 assessed as diameter of inhibition zone at 80 uM after 24 hrs by Kirby -Baur disc diffusion method; assay type: functional; conditions: Salmonella enterica subsp. enterica serovar Typhi
Bacillus cereus [23] = assay: Antimicrobial activity against Bacillus cereus MTCC 7350 after 24 hrs by broth micro serial dilution method; assay type: functional; how it was run: as §3
Bacillus cereus [24] = assay: Antimicrobial activity against Bacillus cereus MTCC 7350 assessed as diameter of inhibition zone at 80 uM after 24 hrs by Kirby -Baur disc diffusion method; assay type: functional; how it was run: as §4
Staphylococcus aureus [25] = assay: Antimicrobial activity against Staphylococcus aureus ATCC 11632 after 24 hrs by broth micro serial dilution method; assay type: functional; how it was run: as §3
Staphylococcus aureus [26] = assay: Antimicrobial activity against Staphylococcus aureus ATCC 11632 assessed as diameter of inhibition zone at 80 uM after 24 hrs by Kirby -Baur disc diffusion method; assay type: functional; how it was run: as §4

## COc1cc(/C=C/C(=O)C(/N=N/c2ccc(S(=O)(=O)Nc3ccccn3)cc2)=C(O)/C=C/c2ccc(O)c(OC)c2)ccc1O
Mus musculus
  inhibition in vivo at 200 mg/kg: 9.6%
HCT-116
  IC50: Not Active
QG-56
  IC50: Not Active
HeLa
  IC50: 100 µM
HepG2
  IC50: Not Active
Trichoderma viride [1]
  MIC: 40 µM (≈ 25.1 µg/mL)
Trichoderma viride [2]
  zone of inhibition at 20 µM: 10 mm
Trichoderma viride [3]
  zone of inhibition at 40 µM: 13 mm
Trichoderma viride [4]
  zone of inhibition at 80 µM: 17 mm
Curvularia lunata [5]
  MIC: 40 µM (≈ 25.1 µg/mL)
Curvularia lunata [6]
  zone of inhibition at 20 µM: 10 mm
Curvularia lunata [7]
  zone of inhibition at 40 µM: 13 mm
Aspergillus flavus [8]
  MIC: 40 µM (≈ 25.1 µg/mL)
Curvularia lunata [9]
  zone of inhibition at 80 µM: 17 mm
Aspergillus flavus [10]
  zone of inhibition at 20 µM: 9 mm
Aspergillus flavus [11]
  zone of inhibition at 40 µM: 12 mm
Aspergillus flavus [12]
  zone of inhibition at 80 µM: 13 mm
Aspergillus niger [13]
  MIC: 40 µM (≈ 25.1 µg/mL)
Aspergillus niger [14]
  zone of inhibition at 20 µM: 9 mm
Aspergillus niger [15]
  zone of inhibition at 40 µM: 11 mm
Aspergillus niger [16]
  zone of inhibition at 80 µM: 14 mm
Escherichia coli [17]
  MIC: > 80 µM
Escherichia coli [18]
  diameter of the inhibition zone (DIZ): inactive
Pseudomonas aeruginosa [19]
  MIC: > 80 µM
Pseudomonas aeruginosa [20]
  diameter of the inhibition zone (DIZ): inactive
Salmonella typhi [21]
  MIC: inactive
Salmonella typhi [22]
  diameter of the inhibition zone (DIZ): inactive
Bacillus cereus [23]
  MIC: inactive
Bacillus cereus [24]
  diameter of the inhibition zone (DIZ): inactive
Staphylococcus aureus [25]
  MIC: inactive
Staphylococcus aureus [26]
  diameter of the inhibition zone (DIZ): inactive

Source: ChEMBL document CHEMBL2384906, “Biological activity, design, synthesis and structure activity relationship of some novel derivatives of curcumin containing sulfonamides” (Eur J Med Chem, 2013)
